Among the data in ChEMBL document CHEMBL5126550, “In Silico Optimized Stapled Peptides Targeting WASF3 in Breast Cancer” (2022) are Activity and Drug uptake values, retold here.

For assay [1], the system named is MDA-MB-231. Description: Downregulation of MMP9 expression in human MDA-MB-231 cells at 2 uM measured after 72 hrs by immunoblot analysis. The class given is functional, cell-based. The method in brief:
(§1)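 Cells exposed 72 h to peptides, scramble control or vehicle. MMP9 protein levels measured by immunoblotting and quantified by densitometry across three independent blots. Levels compared against scramble control and vehicle.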

Assay [2] is described as follows: Downregulation of MMP9 expression in human MDA-MB-231 cells at 2 uM measured after 72 hrs by immunoblot analysis relative to control. The assay is classed as functional. The procedure, abridged: as §1
For orientation: Immunoblotting shows a protein as a band on a membrane.

For assay [3], the system named is MDA-MB-231. In words: Induction of WRC disruption in human MDA-MB-231 cells assessed as increase in actin stress fiber formation at 2 uM incubated for 4 hrs by phalloidin-iFluor 594 dye based inverted fluorescent microscopic method. The class given is functional, cell-based. The method in brief:
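Cells treated 4 h with biotin-labeled peptides, scramble control or DMSO. Cells then fixed, permeabilized and stained with phalloidin-iFluor 594 to show polymeric actin stress fibers by fluorescence imaging. n = 4.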

In assay [4] the target is T1, Actin-binding protein WASF3 (Homo sapiens) (UniProt Q9UPY6).
T1 sequence (whole entry): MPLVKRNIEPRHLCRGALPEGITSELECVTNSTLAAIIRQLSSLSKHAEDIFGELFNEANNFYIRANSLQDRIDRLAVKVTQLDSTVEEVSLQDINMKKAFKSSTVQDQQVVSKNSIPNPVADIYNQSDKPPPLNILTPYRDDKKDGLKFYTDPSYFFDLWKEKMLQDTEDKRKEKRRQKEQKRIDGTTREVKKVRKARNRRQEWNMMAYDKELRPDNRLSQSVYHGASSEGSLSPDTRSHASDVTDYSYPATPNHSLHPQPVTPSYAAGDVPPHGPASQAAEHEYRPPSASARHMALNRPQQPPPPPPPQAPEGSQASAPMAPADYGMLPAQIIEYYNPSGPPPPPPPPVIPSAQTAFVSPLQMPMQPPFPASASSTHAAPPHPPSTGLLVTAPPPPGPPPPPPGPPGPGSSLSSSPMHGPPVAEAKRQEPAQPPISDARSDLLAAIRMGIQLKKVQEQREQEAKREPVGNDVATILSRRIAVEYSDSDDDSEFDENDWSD
Description: Degradation of WASF3 in human serum starved MDA-MB-231 cells assessed as reduction in ABI2 expression at 2 uM measured after 72 hrs by Western blot analysis. The class given is cell-based. The method in brief:
(§2)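 Cells treated 72 h with peptides or controls. Lysates immunoblotted for ABI2 and WASF3. Band densitometry from three independent Western blots.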

The test system of assay [5] is MDA-MB-231. In words: Antiinvasive activity against human MDA-MB-231 cells assessed as reduction in number of invading cells incubated for 24 hrs by crystal violet staining based matrigel trans well migration assay. The assay is classed as functional, cell-based. The settings on record: dose 0.5-2 µM, DDE = dose-dependent effect. The method in brief: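 Matrigel invasion assay with peptide at 0.5–2 μM, scramble control (2 μM), reference peptide (10 μM) or DMSO. Invading cells fixed with paraformaldehyde, stained with crystal violet, imaged and counted in ImageJ. At least three independent assays; mean ± SD; one-way ANOVA with Bonferroni test.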

The test system of assay [6] is MDA-MB-231. In words: Drug uptake in human MDA-MB-231 cells by measuring uptake of fluorescence intensity in cytoplasm at 10 uM measured after 4 hrs by fluorescence microscopy method. The assay is classed as functional, cell-based. The method in brief:
(§3)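 Cells incubated 4 h with 5(6)-carboxyfluorescein-labeled peptide (2 μM or 10 μM) or DMSO. Cytoplasmic fluorescence imaged by fluorescence microscopy. n = 4.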

Assay [7] has as its target Abl interactor 2 (Homo sapiens) (UniProt Q9NYB9). Description: Binding affinity to ABI2 in human MDA-MB-231 cells at 2 uM measured after 4 hrs by measuring pulldown using streptavidin agarose resin by immunoblot analysis.
The test system of assay [8] is MDA-MB-231. In words: Antiinvasive activity against human MDA-MB-231 cells assessed as reduction in cell motility incubated for 18 hrs by wound healing assay relative to control. The class given is functional, cell-based. The settings on record: dose 0.5-2 µM, DDE = dose-dependent effect.
Assay [9] deals with MDA-MB-231. In words: Drug uptake in human MDA-MB-231 cells by measuring uptake of fluorescence intensity in cytoplasm at 2 uM measured after 4 hrs by fluorescence microscopy method. The class given is functional, cell-based. The method in brief: as §3
For assay [10], the target named is T1, Actin-binding protein WASF3 (Homo sapiens). Description: Degradation of WASF3 in human serum starved MDA-MB-231 cells assessed as reduction in WASF3 expression at 2 uM measured after 72 hrs by Western blot analysis. The class given is cell-based. The procedure, abridged:
as §2

Assay [11] concerns MDA-MB-231. In words: Antiinvasive activity against human MDA-MB-231 cells assessed as reduction in cell motility at 0.5 to 2 uM incubated for 18 hrs by wound healing assay relative to control. The assay is classed as functional. Set-up: scale not given: the % may be the effect or the level left. To be noted: dose 0.5-2 µM.
Assay [12] deals with MDA-MB-231. In words: Antiinvasive activity against human MDA-MB-231 cells assessed as reduction in cell motility at 2 uM incubated for 18 hrs by wound healing assay. The class given is functional, cell-based.
The test system of assay [13] is MDA-MB-231. In words: Drug uptake in human MDA-MB-231 cells by measuring uptake of fluorescence intensity in cytoplasm at 10 uM measured after 4 hrs by fluorescence microscopy method.

Molecules are shown by their SMILES. Activity calls are given as the source filed them. The rule behind the calls is not given here. Square brackets hold non-standard residues; d marks the D form. Peptide text beside a SMILES is read from it. Gly(pent-4-enyl) = C=CCCC[C@H](N)C(=O)O

Chain of Abl interactor 2 (Homo sapiens) (Q9NYB9 whole entry, looked up): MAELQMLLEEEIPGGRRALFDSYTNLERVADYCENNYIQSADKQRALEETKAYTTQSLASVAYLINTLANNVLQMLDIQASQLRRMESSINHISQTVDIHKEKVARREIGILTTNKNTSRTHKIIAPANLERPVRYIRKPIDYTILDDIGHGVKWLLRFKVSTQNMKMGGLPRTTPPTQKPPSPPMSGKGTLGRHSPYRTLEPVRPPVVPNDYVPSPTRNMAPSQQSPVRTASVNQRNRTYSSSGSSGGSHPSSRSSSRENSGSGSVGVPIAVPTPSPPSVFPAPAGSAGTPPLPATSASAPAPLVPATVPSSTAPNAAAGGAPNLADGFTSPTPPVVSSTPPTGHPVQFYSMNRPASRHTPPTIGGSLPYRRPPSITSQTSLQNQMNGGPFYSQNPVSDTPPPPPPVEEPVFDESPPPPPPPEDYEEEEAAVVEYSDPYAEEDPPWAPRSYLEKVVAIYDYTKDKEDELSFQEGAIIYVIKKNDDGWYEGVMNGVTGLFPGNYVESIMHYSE

On to `C=CCCC[C@H](NC(=O)[C@H](CCCCN)NC(=O)[C@H](CO)NC(=O)[C@H](CC(C)C)NC(=O)[C@H](CCCC=C)NC(=O)[C@H](CO)NC(=O)[C@H](CC(C)C)NC(=O)[C@H](CCCCN)NC(=O)[C@H](CCCNC(=N)N)NC(=O)[C@@H](NC(=O)[C@@H](NC(=O)[C@@H](N)CCCCN)[C@@H](C)CC)[C@@H](C)CC)C(=O)N[C@@H](C)C(=O)N[C@@H](CCC(=O)O)C(=O)N[C@@H](CCCCN)C(=O)N[C@H](C(=O)N[C@@H](Cc1ccccc1)C(=O)NCC(=O)N[C@@H](CCC(=O)O)C(=O)N[C@@H](CC(C)C)C(=O)N[C@@H](Cc1ccccc1)C(=O)N[C@@H](CCCCN)C(=O)O)[C@@H](C)CC` (H-KIIRKLS[Gly(pent-4-enyl)]LSK[Gly(pent-4-enyl)]AEKIFGELFK-OH), for which the outcome (in the assay with MDA-MB-231 [1]; in the assay on MDA-MB-231 [3]; in assay [4]; in assay [7]; in assay [10]; in the assay on MDA-MB-231 [12]) was Active. Further, the Activity is 40% in assay [2], “Dde” in the assay with MDA-MB-231 [5], “Dde” in the assay with MDA-MB-231 [8] and 48% in the assay with MDA-MB-231 [11]. Besides, the Drug uptake entry in the assay with MDA-MB-231 [6] (dose 2.0 µM, in the assay text read “at 2 uM” for “at 10 uM”) was “Active”; in the assay on MDA-MB-231 [9], “Active”.
In the case of `C=CCCC[C@H](NC(=O)[C@H](CO)NC(=O)[C@H](CC(C)C)NC(=O)[C@H](CCCCN)NC(=O)[C@H](CO)NC(=O)[C@H](CC(C)C)NC(=O)[C@H](CCC(N)=O)NC(=O)[C@H](CCCNC(=N)N)NC(=O)[C@@H](NC(=O)[C@@H](NC(=O)[C@@H](N)CCCCN)[C@@H](C)CC)[C@@H](C)CC)C(=O)N[C@@H](Cc1cnc[nH]1)C(=O)N[C@@H](C)C(=O)N[C@@H](CCC(=O)O)C(=O)N[C@@H](CCCC=C)C(=O)N[C@H](C(=O)N[C@@H](Cc1ccccc1)C(=O)NCC(=O)N[C@@H](CCC(=O)O)C(=O)N[C@@H](CC(C)C)C(=O)N[C@@H](Cc1ccccc1)C(=O)N[C@@H](CCCCN)C(=O)O)[C@@H](C)CC` (H-KIIRQLSKLS[Gly(pent-4-enyl)]HAE[Gly(pent-4-enyl)]IFGELFK-OH), the outcome in the assay on MDA-MB-231 [12] was Active.
On to `C=CCCC[C@H](NC(=O)[C@H](CO)NC(=O)[C@H](CC(C)C)NC(=O)[C@H](CCC(N)=O)NC(=O)[C@H](CCCC=C)NC(=O)[C@@H](NC(=O)[C@@H](NC(=O)[C@@H](N)CCCCN)[C@@H](C)CC)[C@@H](C)CC)C(=O)N[C@@H](CC(C)C)C(=O)N[C@@H](CO)C(=O)N[C@@H](CCCCN)C(=O)N[C@@H](Cc1cnc[nH]1)C(=O)N[C@@H](C)C(=O)N[C@@H](CCC(=O)O)C(=O)N[C@@H](CCCCN)C(=O)N[C@H](C(=O)N[C@@H](Cc1ccccc1)C(=O)NCC(=O)N[C@@H](CCC(=O)O)C(=O)N[C@@H](CC(C)C)C(=O)N[C@@H](Cc1ccccc1)C(=O)N[C@@H](CCCCN)C(=O)O)[C@@H](C)CC` (H-KII[Gly(pent-4-enyl)]QLS[Gly(pent-4-enyl)]LSKHAEKIFGELFK-OH), for which the result in the assay with MDA-MB-231 [12] was Active.
`C=CCCC[C@H](NC(=O)[C@H](CO)NC(=O)[C@H](CC(N)=O)NC(=O)[C@@H](NC(=O)[C@H](CCCC=C)NC(=O)[C@H](CCCCN)NC(=O)[C@H](CCC(=O)O)NC(=O)[C@@H](N)CC(C)C)[C@@H](C)O)C(=O)N[C@@H](CC(C)C)C(=O)N[C@@H](C)C(=O)N[C@@H](CCCCN)C(=O)N[C@H](C(=O)N[C@H](C(=O)N[C@@H](CCCNC(=N)N)C(=O)N[C@@H](CCC(N)=O)C(=O)N[C@@H](CC(C)C)C(=O)O)[C@@H](C)CC)[C@@H](C)CC` (H-LEK[Gly(pent-4-enyl)]TNS[Gly(pent-4-enyl)]LAKIIRQL-OH): the result in assay [4] and in assay [10] was Active. Moreover, the Drug uptake entry in the assay on MDA-MB-231 [6] (dose 10.0 µM) and in the assay on MDA-MB-231 [13] was “Active” throughout.
`C=CCCC[C@H](NC(=O)[C@H](CCCNC(=N)N)NC(=O)[C@@H](NC(=O)[C@@H](NC(=O)[C@@H](N)CCCC=C)[C@@H](C)CC)[C@@H](C)CC)C(=O)N[C@@H](CC(C)C)C(=O)N[C@@H](CO)C(=O)N[C@@H](CCCCN)C(=O)N[C@@H](CC(C)C)C(=O)N[C@@H](CO)C(=O)N[C@@H](CCCCN)C(=O)N[C@@H](Cc1cnc[nH]1)C(=O)N[C@@H](C)C(=O)N[C@@H](CCC(=O)O)C(=O)N[C@@H](CCCCN)C(=O)N[C@H](C(=O)N[C@@H](Cc1ccccc1)C(=O)NCC(=O)N[C@@H](CCC(=O)O)C(=O)N[C@@H](CC(C)C)C(=O)N[C@@H](Cc1ccccc1)C(=O)N[C@@H](CCCCN)C(=O)O)[C@@H](C)CC` (H-[Gly(pent-4-enyl)]IIR[Gly(pent-4-enyl)]LSKLSKHAEKIFGELFK-OH): the outcome in the assay on MDA-MB-231 [12] was Active.
